Assays:
Hamster [1] = assay: Inhibition of CYP17 in gonadally-intact hamster assessed as progesterone level in serum at 50 mg/kg, po after 2 hrs by LC/MS/MS analysis (reference value: 1.02 +/- 0.05 ng/mL); type: functional, Cricetinae
Hamster [2] = assay: Inhibition of CYP17 in gonadally-intact hamster assessed as testosterone level in serum at 50 mg/kg, po after 2 hrs by LC/MS/MS analysis (reference value: 1.98 +/- 0.057 ng/mL); type: functional, Cricetinae
Cytochrome P450 3A4 = Cytochrome P450 3A4 (Homo sapiens, UniProt P08684); assay: Inhibition of human hepatocyte microsome CYP3A4 using testosterone as substrate by HPLC/MS/MS method; type: ADME
Chain of Cytochrome P450 3A4 (P08684 whole entry): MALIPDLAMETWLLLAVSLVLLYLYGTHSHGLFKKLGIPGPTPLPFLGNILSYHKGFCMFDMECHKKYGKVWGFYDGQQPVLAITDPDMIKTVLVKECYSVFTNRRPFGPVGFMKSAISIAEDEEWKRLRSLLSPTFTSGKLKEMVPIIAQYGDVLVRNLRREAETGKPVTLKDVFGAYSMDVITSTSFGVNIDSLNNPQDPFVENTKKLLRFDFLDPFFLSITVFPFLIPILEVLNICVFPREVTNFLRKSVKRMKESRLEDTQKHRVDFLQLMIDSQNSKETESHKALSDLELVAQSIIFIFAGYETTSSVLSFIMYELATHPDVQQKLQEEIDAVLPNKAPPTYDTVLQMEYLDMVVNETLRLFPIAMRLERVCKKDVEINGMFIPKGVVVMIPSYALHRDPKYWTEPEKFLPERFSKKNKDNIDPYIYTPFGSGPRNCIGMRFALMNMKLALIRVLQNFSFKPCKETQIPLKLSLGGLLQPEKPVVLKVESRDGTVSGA
Procedure, shortened: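 Pooled human hepatocyte microsome preparation with an NADPH-regenerating system. Product analysed by HPLC/MS/MS. IC50 from a 4-parameter logistic fit of the dose-response data.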

[3] = biological target: T1, Steroid 17-alpha-hydroxylase/17,20 lyase (Rattus norvegicus, UniProt P11715); assay: Inhibition of rat testicular microsome CYP17 lyase activity using 17alpha-hydroxypregnenolone as substrate by HPLC/MS/MS method
T1 sequence (P11715 whole entry): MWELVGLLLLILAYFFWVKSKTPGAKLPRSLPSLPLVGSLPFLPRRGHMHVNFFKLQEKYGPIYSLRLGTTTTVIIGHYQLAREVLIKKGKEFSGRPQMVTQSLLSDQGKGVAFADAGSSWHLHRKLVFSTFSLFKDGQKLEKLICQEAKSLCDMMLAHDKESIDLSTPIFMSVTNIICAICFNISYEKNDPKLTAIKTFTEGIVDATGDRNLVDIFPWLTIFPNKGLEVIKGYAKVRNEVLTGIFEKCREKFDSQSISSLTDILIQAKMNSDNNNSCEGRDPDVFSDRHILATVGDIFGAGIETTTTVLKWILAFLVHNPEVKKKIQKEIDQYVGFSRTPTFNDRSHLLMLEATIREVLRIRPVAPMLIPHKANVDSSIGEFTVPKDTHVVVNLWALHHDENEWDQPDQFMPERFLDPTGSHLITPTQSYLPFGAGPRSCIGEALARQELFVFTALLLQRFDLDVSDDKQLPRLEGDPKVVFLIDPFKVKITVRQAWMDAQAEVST
Procedure, shortened: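 Rat testicular microsome preparation with an NADPH-regenerating system. Product analysed by HPLC/MS/MS. IC50 taken from a 4-parameter logistic fit of the dose-response data.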

[4] = biological target: T2, Steroid 17-alpha-hydroxylase/17,20 lyase (Homo sapiens, UniProt P05093); assay: Inhibition of human recombinant CYP17 hydroxylase activity by HPLC/MS/MS method
T2 sequence (P05093 whole entry): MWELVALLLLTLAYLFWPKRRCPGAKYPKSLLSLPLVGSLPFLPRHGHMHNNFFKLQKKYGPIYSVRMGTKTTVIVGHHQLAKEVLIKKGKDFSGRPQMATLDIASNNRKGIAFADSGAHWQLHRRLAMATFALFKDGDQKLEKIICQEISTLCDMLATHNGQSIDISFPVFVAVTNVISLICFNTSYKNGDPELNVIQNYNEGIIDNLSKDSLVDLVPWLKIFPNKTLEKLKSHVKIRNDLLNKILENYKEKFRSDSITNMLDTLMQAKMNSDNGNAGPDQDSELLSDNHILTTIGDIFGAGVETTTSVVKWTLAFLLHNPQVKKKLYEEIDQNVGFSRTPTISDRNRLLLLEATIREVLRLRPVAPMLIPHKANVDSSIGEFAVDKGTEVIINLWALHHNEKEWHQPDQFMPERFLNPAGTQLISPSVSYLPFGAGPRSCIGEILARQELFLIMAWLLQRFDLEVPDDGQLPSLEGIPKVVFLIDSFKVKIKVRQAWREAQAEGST
Procedure, shortened: (§1)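 Recombinant human CYP17 expressed in a yeast microsome system, run with an NADPH-regenerating system. Hydroxylase and lyase products analysed by HPLC/MS/MS. IC50 from a 4-parameter logistic fit of the dose-response data.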

[5] = biological target: T2, Steroid 17-alpha-hydroxylase/17,20 lyase; assay: Inhibition of human recombinant CYP17 lyase activity using 17alpha-hydroxypregnenolone as substrate by HPLC/MS/MS method; procedure, shortened: as §1
[6] = tested on: CYP3A4 versus CYP17 lyase; assay: Selectivity ratio of IC50 for human hepatocyte microsome CYP3A4 to IC50 for human recombinant CYP17 lyase activity; type: ADME, cell-based; settings: read-out: Ratio IC50
Procedure, shortened: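 Ratio of human CYP3A4 IC50 (pooled human hepatocyte microsomes) to human CYP17 lyase IC50 (recombinant enzyme, yeast microsomes). Both IC50 values from HPLC/MS/MS product analysis with a 4-parameter logistic fit.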

[7] = biological target: T2, Steroid 17-alpha-hydroxylase/17,20 lyase; assay: Selectivity ratio of IC50 for human recombinant CYP17 hydroxylase activity to IC50 for human recombinant CYP17 lyase activity
Procedure, shortened: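 Lyase selectivity expressed as human hydroxylase IC50 divided by human lyase IC50. Both values come from recombinant human CYP17 in a yeast microsome system, with products analysed by HPLC/MS/MS and 4-parameter logistic fitting.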

[8] = Metabolic stability in human liver microsomes assessed as compound remaining after 60 mins; type: ADME; settings: read-out: Stability
Procedure, shortened: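 Incubation in human liver microsomes for 60 min. Read-out is the percentage of parent compound remaining.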

[9] = biological target: T1, Steroid 17-alpha-hydroxylase/17,20 lyase; assay: Inhibition of rat testicular microsome CYP17 hydroxylase activity by HPLC/MS/MS method
Procedure, shortened: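 Rat testicular microsomal preparation as the enzyme source, with an NADPH-regenerating system. Reaction product was analysed by HPLC/MS/MS. IC50 was derived from a 4-parameter logistic fit of the dose-response data.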

[10] = tested on: CYP3A4 versus CYP17 lyase; assay: Selectivity ratio of IC50 for human hepatocyte microsome CYP3A4 to IC50 for rat testicular microsome CYP17 lyase activity

SMILES | IC50 (Cytochrome P450 3A4) | IC50 [3] | IC50 [4] | IC50 [5] | selectivity ratio [6] | Ratio IC50 [7] | also measured
CC(C)[C@](O)(c1ccc2cc(OC(F)F)c(OC(F)F)cc2c1)c1c[nH]nn1 [SEVITERONEL] |  |  |  |  |  |  | Activity (Hamster [1]): 1.2 ng/mL; Activity (Hamster [2]): 0.37 ng/mL
COc1cc2ccc(C(O)(c3cnco3)C(C)C)cc2cc1OC (racemic) | 6500 nM | 86 nM |  |  |  |  | 
CC(C)C(O)(c1ccc2cc(OCC(F)(F)F)ccc2c1)c1c[nH]nn1 (racemic) | ≥ 195000 nM |  | 1000 nM | 570 nM | ≥ 340 | 1.8 | 
COc1cc2ccc(C(O)(c3cccnc3)C(C)C)cc2cc1OC (racemic) | 9400 nM | 4200 nM |  |  |  |  | 
COc1cc2ccc(C(O)(c3nc[nH]n3)C(C)C)cc2cc1OC (racemic) | 100000 nM | 7100 nM |  |  |  |  | 
CC(C)C(O)(c1ccc2cc(OCC(F)(F)F)c(OCC(F)(F)F)cc2c1)c1c[nH]nn1 (racemic) | 25000 nM |  | 3700 nM | 310 nM | 80 | 12 | 
CC(=O)O[C@H]1CC[C@@]2(C)C(=CC[C@@H]3[C@@H]2CC[C@]2(C)C(c4cccnc4)=CC[C@@H]32)C1 [ABIRATERONE ACETATE] |  |  |  |  |  |  | Activity (Hamster [1]): 2.1 ng/mL; Activity (Hamster [2]): 0.3 ng/mL
CC(C)C(O)(c1ccc2cc(OC(F)F)c(OC(F)F)cc2c1)c1c[nH]nn1 (racemic) |  |  | 690 nM | 170 nM |  |  | remaining at 1 h [8]: 54%
CC(C)C(O)(c1ccc2cc(OC(F)F)ccc2c1)c1c[nH]nn1 (racemic) | 14000 nM |  | 74 nM | 330 nM | 42 | 0.22 | 
COc1cc2ccc(C(O)(c3cncs3)C(C)C)cc2cc1OC (racemic) | 770 nM |  |  |  |  |  | 
COc1cc2ccc(C(O)(c3c[nH]cn3)C(C)C)cc2cc1OC (racemic) | 1600 nM | 29 nM | 220 nM | 50 nM | 32 | 4.4 | IC50 [9]: 140 nM; Activity (Hamster [1]): 3.9 ng/mL; Activity (Hamster [2]): 0.3 ng/mL
COc1cc2ccc(C(O)(c3cn[nH]c3)C(C)C)cc2cc1OC (racemic) | 27000 nM | 430 nM |  |  |  |  | 
COc1cc2ccc(C(O)(c3c[nH]nn3)C(C)C)cc2cc1OC (racemic) | 57000 nM |  | 2300 nM | 180 nM | 320 | 13 | selectivity ratio [10]: 317; remaining at 1 h [8]: 29%
COc1cc2ccc(C(O)(c3ccncc3)C(C)C)cc2cc1OC (racemic) | 4500 nM | 60 nM |  |  |  |  | 
CC(C)C(O)(c1ccc2cc(-c3cnco3)ccc2c1)c1c[nH]nn1 (racemic) | 102000 nM |  | 13000 nM | 940 nM | 110 | 14 | 
COc1cc2ccc(C(O)(c3ccncn3)C(C)C)cc2cc1OC (racemic) | 18000 nM |  |  |  |  |  | 
CC(C)C(O)(c1ccc2cc(-c3cccs3)ccc2c1)c1c[nH]nn1 (racemic) | 81000 nM |  | 13000 nM | > 4000 nM | < 20 | < 3 | 
COc1cc2ccc(C(O)(c3cc[nH]n3)C(C)C)cc2cc1OC (racemic) | 1800 nM | 1600 nM |  |  |  |  | 
